For data set [1], the system named is Liver microsomes. As to the kind of experiment: Metabolic stability in rat liver microsomes at 1 uM after 10 mins by LC-MS analysis in presence of NADPH. The format is ADME, Microsome. The method in brief:
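Pooled male rat liver microsomes at 0.5 mg/ml with compound at 1 µM, 37 °C. Reaction started with NADPH, and aliquots taken at 0 and 10 min. Percent parent remaining is the 10-min/0-min signal ratio, corrected by internal standard recovery.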

Data set [2] is described as follows: Aqueous solubility at pH 7.4. The format is physicochemical.
In data set [3] the target is T1, B1 bradykinin receptor (Rattus norvegicus, UniProt P97583).
T1 sequence (P97583 whole entry): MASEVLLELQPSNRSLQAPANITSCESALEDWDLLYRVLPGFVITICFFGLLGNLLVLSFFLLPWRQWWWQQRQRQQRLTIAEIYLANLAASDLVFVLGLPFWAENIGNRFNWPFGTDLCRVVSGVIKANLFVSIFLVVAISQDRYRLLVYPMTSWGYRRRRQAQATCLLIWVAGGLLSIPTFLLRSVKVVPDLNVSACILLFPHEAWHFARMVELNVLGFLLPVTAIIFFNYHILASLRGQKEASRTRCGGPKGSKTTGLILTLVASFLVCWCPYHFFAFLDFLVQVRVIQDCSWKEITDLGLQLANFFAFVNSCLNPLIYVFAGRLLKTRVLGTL
Briefly: Antagonist activity at rat bradykinin B1 receptor. The format is functional. Put shortly: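 Rat B1 receptor tested in the same way as the cynomolgus assay: FLIPR Ca2+ transients with inhibition of DAKD-induced fluorescence measured across multiple compound concentrations to derive functional IC50.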

For data set [4], the system named is MDCK. As to the kind of experiment: Ratio of permeability from basolateral to apical over apical to basolateral side of MDCK cells expressing MDR1. The note with it: dog. The format is ADME, cell-based, Canis lupus familiaris. The method in brief:
(§1)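 MDR1-transfected MDCK cell monolayer. Apparent permeability (Papp) measured in the apical-to-basolateral and basolateral-to-apical directions. The A-to-B Papp is reported as passive permeability, and the efflux ratio is Papp(B→A)/Papp(A→B).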

Data set [5] has as its system MDR1. As to the kind of experiment: Passive permeability from apical to basolateral side of MDCK cells expressing MDR1. The note with it: dog. The format is ADME, cell-based, Canis lupus familiaris. The method in brief: as §1
Data set [6] concerns the target T2, B1 bradykinin receptor (Macaca fascicularis, UniProt Q3BCU0).
T2 sequence (Q3BCU0 whole entry): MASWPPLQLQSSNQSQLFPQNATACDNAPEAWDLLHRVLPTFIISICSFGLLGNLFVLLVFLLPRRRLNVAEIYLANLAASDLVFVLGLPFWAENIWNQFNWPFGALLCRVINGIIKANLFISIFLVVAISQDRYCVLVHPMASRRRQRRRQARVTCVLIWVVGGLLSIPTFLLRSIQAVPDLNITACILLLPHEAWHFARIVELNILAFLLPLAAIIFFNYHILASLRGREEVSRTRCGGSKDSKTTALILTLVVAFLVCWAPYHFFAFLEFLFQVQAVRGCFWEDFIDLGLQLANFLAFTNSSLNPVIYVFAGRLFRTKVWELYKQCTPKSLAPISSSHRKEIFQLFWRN
Briefly: Antagonist activity at Cynomolgus monkey bradykinin B1 receptor expressed in CHO cells assessed as calcium transient by FLIPR assay. The format is functional, cell-based.

The nature of data set [7]: Oral bioavailability in rat at 10 mg/kg. The format is ADME, organism-based. The note with it: in vivo.
Data set [8] relates to MDCK. As to the kind of experiment: Ratio of permeability from basolateral to apical over apical to basolateral side of MDCK cells expressing MDR1 in presence of cyclosporine. Particulars: dog. The format is ADME, cell-based, Canis lupus familiaris. The method in brief:
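MDR1-transfected MDCK monolayer run with 25 µM cyclosporine as P-gp inhibitor. Efflux ratio is Papp basolateral-to-apical divided by Papp apical-to-basolateral.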

Data set [9] has as its target T3, B1 bradykinin receptor (Homo sapiens, UniProt P46663).
T3 sequence (P46663 whole entry): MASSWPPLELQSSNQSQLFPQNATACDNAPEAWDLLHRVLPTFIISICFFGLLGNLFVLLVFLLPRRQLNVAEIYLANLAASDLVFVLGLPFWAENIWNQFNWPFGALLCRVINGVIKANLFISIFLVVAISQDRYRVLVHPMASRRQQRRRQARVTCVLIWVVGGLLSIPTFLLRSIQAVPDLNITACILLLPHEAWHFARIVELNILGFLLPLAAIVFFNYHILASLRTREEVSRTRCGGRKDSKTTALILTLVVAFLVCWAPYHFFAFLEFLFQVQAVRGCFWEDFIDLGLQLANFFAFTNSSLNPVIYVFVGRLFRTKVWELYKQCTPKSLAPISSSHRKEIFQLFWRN
As to the kind of experiment: Inhibition of human bradykinin B1 receptor.

Values after ≈ are worked out from the molar mass of the structure shown. A value given as a limit tells only on which side of the number the result lay.

For the compound `CCN(CC(=O)N1CCN(C2CCN(C)CC2)CC1)C(=O)c1nc2ccccc2n1Cc1ccccc1`, in data set [1], the Stability result is listed as “Stable”. For the same compound, the concentration in solution in data set [2] (solubility) came to 120 µg/mL (≈ 239 µM). Moreover, the values for the IC50 in data set [3] and in [6] were 15 nM and 16 nM, respectively. Moreover, the Ratio in [4] is given as 55. For the same compound, in [5], the Papp A→B was 0.6 ×10⁻⁶ cm/s. The bioavailability in [7] is under 5%.
`CN(Cc1ccc(C2=NCCN2)cc1)C(=O)c1nc2ccccc2n1Cc1ccccc1`: the IC50 in [6] stood at 1020 nM.
Same read-out and setting: for `CN(Cc1ccc(-c2cc[nH]n2)cc1)C(=O)CNC(=O)c1nc2ccccc2n1Cc1ccccc1` the value was 2130 nM; for `CCC(NC(=O)c1nc2ccccc2n1Cc1ccccc1)C(=O)N1CCN(c2ccncc2)CC1` (stereo not given), over 5000 nM; for `CN1CCC(N2CCN(C(=O)CCNC(=O)c3nc4ccccc4n3Cc3ccccc3)CC2)CC1`, 601 nM.
Still for that read-out and setting: next, `O=C(NCCC(=O)N1CCC2(CCOCC2)CC1)c1nc2ccccc2n1Cc1ccccc1`: 1990 nM; `CN1CCC(N2CCN(C(=O)[C@@H]3CCCN3C(=O)c3nc4ccccc4n3Cc3ccccc3)CC2)CC1`: 884 nM; `CN1CCC(N2CCN(C(=O)CNC(=O)c3nc4ccccc4n3Cc3ccccc3)CC2)CC1`: 686 nM.
On to `CN1CCC(N2CCN(C(=O)[C@H]3CCCN3C(=O)c3nc4ccccc4n3Cc3ccccc3)CC2)CC1`, for which the 50% inhibitory concentration (IC50) in data set [6] was 3220 nM.
As to `CN(Cc1ccc(C2=NCCN2)cc1)C(=O)C1CCN(C(=O)c2nc3ccccc3n2Cc2ccccc2)CC1`, the IC50 in data set [6] came out at 188 nM.
Still for that read-out and setting: for `O=C([C@H]1CCCN1C(=O)c1nc2ccccc2n1Cc1ccccc1)N1CCN(c2ccncc2)CC1` the value was 4070 nM.
The same measure, in the same setting: for `CCN(CC(=O)N1CCN(C2CCN(C)CC2)CC1)Cc1nc2ccccc2n1Cc1ccccc1` the value was over 5000 nM; for `O=C(c1nc2ccccc2n1Cc1ccccc1)N1CCN(c2ccncc2)CC1`, over 5000 nM; for `CN(Cc1ccc(-c2ccccn2)cc1)C(=O)CNC(=O)c1nc2ccccc2n1Cc1ccccc1`, 407 nM.
On the same count and under the same terms, for `CN(Cc1ccc(-c2ncccn2)cc1)C(=O)CNC(=O)c1nc2ccccc2n1Cc1ccccc1` the value was 330 nM.
Turning to `CCCN(CC(=O)N1CCN(c2ccncc2)CC1)C(=O)c1nc2ccccc2n1Cc1ccccc1`, the IC50 in [3] was determined as 396 nM; in data set [6], 355 nM.
For `O=C(NCC(=O)N1CCN(c2ccncc2)CC1)c1nc2ccccc2n1Cc1ccccc1` the same measures were 417 nM and 310 nM.
On to `O=C(NCCC(=O)N1CCN(c2ccncc2)CC1)c1nc2ccccc2n1Cc1ccccc1`, for which the IC50 in data set [6] came to 962 nM.
For the compound `CN(Cc1ccc(C#N)cc1)C(=O)CNC(=O)c1nc2ccccc2n1Cc1ccccc1`, the Ratio in [4] came to 3. In data set [5], this compound displayed a Papp A→B of 7 ×10⁻⁶ cm/s. In addition, the IC50 in data set [6] is over 5000 nM.
In the case of `CN(Cc1ccc(C2=NCCN2)cc1)C(=O)CNC(=O)c1nc2ccccc2n1Cc1ccccc1`, the IC50 was found to be 155 nM in data set [3] and 5 nM in [6]. In addition, the Ratio in data set [4] is 23; in data set [8], 1.5. Moreover, the Papp A→B in data set [5] was 1 ×10⁻⁶ cm/s.
`CN(Cc1ccc(-n2ccnc2)cc1)C(=O)CNC(=O)c1nc2ccccc2n1Cc1ccccc1`: the IC50 in [6] amounted to 626 nM.
With `CCN(CC(=O)N1CCN(c2ccncc2)CC1)Cc1nc2ccccc2n1Cc1ccccc1`, the IC50 in [6] was over 5000 nM.
In the case of `CCN(CC(=O)N1CCN(c2ccncc2)CC1)C(=O)c1nc2ccccc2n1Cc1ccccc1`, the IC50 in data set [6] worked out at 278 nM.
The same measure, in the same setting: for `CN(Cc1ccc(-c2nnn[nH]2)cc1)C(=O)CNC(=O)c1nc2ccccc2n1Cc1ccccc1` the value was over 5000 nM; for `CN1CCC(N2CCN(C(=O)c3nc4ccccc4n3Cc3ccccc3)CC2)CC1`, over 5000 nM; for `CN(Cc1ccc(CN2CCCCC2)cc1)C(=O)CNC(=O)c1nc2ccccc2n1Cc1ccccc1`, 196 nM.
As to `CC(C)N(CC(=O)N1CCN(C2CCN(C)CC2)CC1)C(=O)c1nc2ccccc2n1Cc1ccccc1`, the IC50 in data set [6] was 465 nM.
On to `CCN(CC(=O)N(C)Cc1ccc(C2=NCCN2)cc1)C(=O)c1nc2ccccc2n1Cc1ccccc1`, for which the IC50 in data set [3] turned out to be 345 nM; in data set [6], 6 nM.
For the compound `CN(Cc1ccc(-c2nccs2)cc1)C(=O)CNC(=O)c1nc2ccccc2n1Cc1ccccc1`, the IC50 in data set [6] was determined as 1170 nM.
The same measure, in the same setting: for `O=C([C@@H]1CCCN1C(=O)c1nc2ccccc2n1Cc1ccccc1)N1CCN(c2ccncc2)CC1` the value was over 5000 nM.
Still for that read-out and setting: next, `CN1CCC(N2CCN(C(=O)C3CCN(C(=O)c4nc5ccccc5n4Cc4ccccc4)CC3)CC2)CC1`: 4020 nM; `CN(Cc1ccc(C2=NCCN2)cc1)C(=O)CCNC(=O)c1nc2ccccc2n1Cc1ccccc1`: 54 nM.
Same read-out and setting: for `O=C(c1nc2ccccc2n1Cc1ccccc1)N1CCC(C(=O)N2CCN(c3ccncc3)CC2)CC1` the value was 2310 nM.
On to `CN(Cc1ccc(C(N)=O)cc1)C(=O)CNC(=O)c1nc2ccccc2n1Cc1ccccc1`, for which the IC50 in [6] was over 5000 nM.
Consider `Cc1nc(-c2ccc(CN(C)C(=O)CNC(=O)c3nc4ccccc4n3Cc3ccccc3)cc2)no1`, for which the IC50 in data set [6] worked out at 718 nM.
As to `CCCN1C(=O)C(NC(=O)Nc2ccc(N3CCN(c4ccncc4)CC3)cc2)N=C(CCc2ccccc2)c2ccccc21` (stereo not given), the Ki in data set [9] came to 0.59 nM; in data set [3], 0.92 nM. The bioavailability in [7] is under 4%.
Compound `Cc1c(C(=O)NCCC2CCN(C3CCN(C)CC3)CC2)n[nH]c1NC(=O)c1ccccc1Cl` had an IC50 in data set [9] of 1.8 nM.
With `O=C(CCNC(=O)c1nc2ccccc2n1Cc1ccccc1)Nc1ccc(C2=NCCN2)nc1`, the results for the IC50 in data set [3] and in data set [6] were 0.8 nM and 2 nM, respectively. Besides, the Ratio in data set [4] is given as 42.
As for `CN1CCC2(CC1)CCN(C(=O)CCNC(=O)c1nc3ccccc3n1Cc1ccccc1)CC2`, the IC50 in [6] is over 5000 nM.
As for `CN(Cc1ccc(C2=NCCN2C)cc1)C(=O)CNC(=O)c1nc2ccccc2n1Cc1ccccc1`, the IC50 in [6] came to 14 nM.
Consider `CN(CC(=O)N1CCN(c2ccncc2)CC1)C(=O)c1nc2ccccc2n1Cc1ccccc1`, for which the IC50 in data set [6] amounted to 1180 nM.
On the same count and under the same terms, for `O=C(CCNC(=O)c1nc2ccccc2n1Cc1ccccc1)Nc1ccc2nc[nH]c2c1` the value was 744 nM; for `O=C1NCC2(CCN(C(=O)CCNC(=O)c3nc4ccccc4n3Cc3ccccc3)CC2)O1`, over 5000 nM; for `O=C(CCNC(=O)c1nc2ccccc2n1Cc1ccccc1)Nc1ccc2cn[nH]c2c1`, 524 nM.
For `CN1CCC2(CCN(C(=O)CCNC(=O)c3nc4ccccc4n3Cc3ccccc3)CC2)C1`, the IC50 in [6] was 2910 nM.
Same read-out and setting: for `CN1CCC(N2CCN(C(=O)CN(C)C(=O)c3nc4ccccc4n3Cc3ccccc3)CC2)CC1` the value was 268 nM.
`CCCN(CC(=O)N1CCN(C2CCN(C)CC2)CC1)C(=O)c1nc2ccccc2n1Cc1ccccc1`: the IC50 in [3] is 23 nM; in data set [6], 18 nM.
Turning to `CCC(NC(=O)c1nc2ccccc2n1Cc1ccccc1)C(=O)N1CCN(C2CCN(C)CC2)CC1` (stereo not given), the IC50 in data set [6] amounted to 1300 nM.
The same measure, in the same setting: for `CN(C)C(=O)c1ccc(CN(C)C(=O)CNC(=O)c2nc3ccccc3n2Cc2ccccc2)cc1` the value was over 5000 nM.
The same measure, in the same setting: next, `CC(C)N(CC(=O)N1CCN(c2ccncc2)CC1)C(=O)c1nc2ccccc2n1Cc1ccccc1`: over 5000 nM.

As a reminder, the solubility is the concentration that dissolves in the medium under given conditions. One may read the IC50 as the concentration needed to halve the response being measured. For orientation: Papp A→B means the apparent permeability from the apical to the basolateral side of a cell layer. The bioavailability is dose-corrected exposure relative to a reference, in per cent. In general, Ki refers to a dissociation constant, usually derived from enzyme kinetics or from competition with a known ligand.

For the origin of these results see ChEMBL document CHEMBL1144173, “1-Benzylbenzimidazoles: the discovery of a novel series of bradykinin B(1) receptor antagonists” (Bioorg Med Chem Lett, 2008).
